Paper PMC3259211 (Journal of Controlled Release, 2011)

Assays:
[1] = system: Jurkat cells (CXCL12-induced migration); conditions: Jurkat T-cells; ref [30]; cited from earlier work
white blood cells (WBCs) = test: Mobilization of white blood cells to peripheral blood; type: in vivo, mice; conditions: 50 µg per mouse s.c., 2 h; in words
Outline: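 Normal mice received 50 µg test peptide s.c. in 200 µL; untreated mice were controls. Heart blood was taken under anaesthesia at 30 min, 1 h and 2 h. 100 µL blood was RBC-lysed, blocked 10 min on ice with 2% rat and 2% mouse serum, and stained for CD45.2, CD3, B220, CD11b, Gr-1 and F4/80. Cells were counted by flow cytometry with counting beads, WBCs gated as CD45.2⁺. Groups had ≥3 mice; two experiments.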

progenitor cells = test: Mouse progenitor colony assay; type: in vivo, mice; conditions: 50 µg, post injection; in words
Outline: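 Mice were injected s.c. with 50 µg peptide; untreated mice were controls. 150 µL blood per mouse was plated in 3 mL MethoCult GF. Colonies were counted by inverted microscope 14 days after plating. Each group had ≥3 mice, assayed in duplicate per mouse.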

CXCR4 = CXCR4 (Homo sapiens, UniProt P61073); conditions: read-out: IC50 (binding to CXCR4); reported for T140; ref [26]; cited from earlier work
stem cells = conditions: mice; ref [12]; cited from earlier work

CXCR4, sequence (P61073 whole entry): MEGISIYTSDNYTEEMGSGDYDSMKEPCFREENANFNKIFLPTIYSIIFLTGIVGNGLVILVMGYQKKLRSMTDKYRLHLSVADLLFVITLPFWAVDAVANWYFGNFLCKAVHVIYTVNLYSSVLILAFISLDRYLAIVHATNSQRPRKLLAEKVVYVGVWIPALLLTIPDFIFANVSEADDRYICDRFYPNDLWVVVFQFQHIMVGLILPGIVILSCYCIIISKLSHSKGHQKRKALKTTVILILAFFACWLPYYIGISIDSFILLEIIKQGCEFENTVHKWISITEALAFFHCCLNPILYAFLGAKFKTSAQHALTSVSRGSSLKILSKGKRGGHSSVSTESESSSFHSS

Substance: CXCL12: natural human ligand of CXCR4, chemokine CXCL12/SDF-1
- lowest concentration that induces maximal migration [1]: 100 ng/mL

Substance: 4-F-benzoyl-TN14003 [T140]
- time course of WBC numbers in the blood (white blood cells (WBCs)): remained relatively stable after 2 h
- time course of progenitors in the blood (progenitor cells): increased steadily and remained substantially elevated between 2 and 4 h post injection
- IC50 (CXCR4): 2.5 nM
- in vivo mobilization of stem cells from the bone marrow (stem cells): induces in vivo mobilization of stem cells from the bone marrow, which is additive in effect with G-CSF treatment
